Screening results as filed in PubChem BioAssay.
An excerpt weighted towards active compounds, which were near 1.7% of everything screened.
Scp-1 inhibitor = Scp-1 phosphatase inhibitors, primary screen, biochemical, colorimetric, uHTS; Recombinant Scp1, phosphopeptide, malachite green phosphate absorbance; inhibition, % at 20 µM; hit rate 0.88% among 340,000;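 active means inhibition above about 50% at 20 µM, limit read from the data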
Target sequence (Q9GZU7 76-261 limits assumed): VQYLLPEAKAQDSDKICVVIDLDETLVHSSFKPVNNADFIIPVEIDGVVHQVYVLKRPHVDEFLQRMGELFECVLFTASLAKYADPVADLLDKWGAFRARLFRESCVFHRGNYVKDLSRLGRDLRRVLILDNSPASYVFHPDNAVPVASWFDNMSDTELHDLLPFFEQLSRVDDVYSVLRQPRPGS
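Material: truncated SCP-1 phosphatase (76-261aa) / Buffer or medium: 50 mM Tris acetate pH 5.5, 0.005% Tween-20, 10 mM MgCl2 / Compound dosing: one concentration, 20 µM, with 1.0% DMSO / Incubation: 45 min room-temperature reaction, 5 min colour, 30 min stabiliser / Detection: colorimetric free-phosphate detection, absorbance 630 nm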
STEP inh = STEP phosphatase inhibitors, primary screen, biochemical, fluorescence intensity, uHTS; Tyrosine-protein phosphatase non-receptor type 5 (Homo sapiens), P54829; recombinant STEP, OMFP fluorogenic substrate; inhibition, % at 20 µM; hit rate 0.25% among 360,000;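 active means inhibition at 20 µM, scaled per plate between control wells, above about 37%, limit read from the data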
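System: STEP phosphatase, cell-free reaction; Buffer or medium: Bis-Tris pH 6.0 buffer with DTT, detergent; Incubation: 20 min at room temperature, dark; Measured by: fluorescence, 480/540 nm.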
DNMT1 inh = human DNMT1 methyltransferase inhibitors, primary screen, biochemical, molecular beacon, fluorescence, HinP1I cleavage, uHTS; hit rate 0.83% among 360,000; DNA (cytosine-5)-methyltransferase 1 (Homo sapiens), P26358; inhibition (reported as % activation of signal), % at 10 µM; in the data active means inhibition above about 50%
SUMO1-SIM PPI = modulators of SUMO1 protein-protein interactions, primary screen, biochemical, uHTS; AID 602429, 2012; Small ubiquitin-related modifier 1 (Homo sapiens), P63165; inhibition, % at 20 µM; hit rate 0.33% among 360,000; SUMO1 binding to a labelled peptide, TR-FRET, 1 h; in the data active means inhibition above about 37%
Target sequence (P63165 whole entry, looked up): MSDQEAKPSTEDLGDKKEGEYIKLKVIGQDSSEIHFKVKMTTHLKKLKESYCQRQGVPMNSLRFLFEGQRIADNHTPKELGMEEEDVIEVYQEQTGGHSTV
LMPTP block = LMPTP phosphatase inhibitors, primary screen, biochemical, fluorescence intensity, uHTS. Low molecular weight phosphotyrosine protein phosphatase (Homo sapiens), P24666. recombinant LMPTP-A, OMFP fluorogenic substrate. inhibition, % at 20 µM. hit rate 0.22% among 360,000. AID 651560, 2012;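 active means compounds that cut the enzyme signal by at least half of the control window in the single-dose screen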
Target sequence (P24666 whole entry, looked up): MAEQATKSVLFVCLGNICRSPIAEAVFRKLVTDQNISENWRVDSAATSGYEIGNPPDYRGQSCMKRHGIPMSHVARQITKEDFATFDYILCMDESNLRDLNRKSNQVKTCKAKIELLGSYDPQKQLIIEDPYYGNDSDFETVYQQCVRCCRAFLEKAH
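Assay system: LMPTP-A enzyme. Input: 0.625 nM LMPTP-A final. Probe or stimulus: 400 µM OMFP. Compound dosing: single 20 µM dose. Schedule: 50 min dark incubation at room temperature. Detection: fluorescence intensity of OMFP turnover product. Read-out: percent inhibition versus substrate-only and uninhibited controls. Benchmarks: no-enzyme low control, uninhibited high control.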
A number is an active result; i = inactive; nt = no result shown; + = active, no number.

SMILES	Scp-1 inhibitor	STEP inh	DNMT1 inh	SUMO1-SIM PPI	LMPTP block
COc1ccc(NC(=O)NNC(=O)COc2ccc([N+](=O)[O-])c(C)c2)cc1OC	i	i	i	i	i
COc1cccc(N2CCN(S(=O)(=O)c3ccc(-c4cnc(C5CC5)o4)cc3)CC2)c1	i	i	i	i	i
O=C(Nc1ccc(F)cc1)c1sc2cc(C(F)(F)F)cnc2c1-c1cccs1	i	i	i	i	i
COC(=O)c1ccccc1NC1=C/C(=N\S(=O)(=O)c2ccc(C(=O)O)cc2)c2ccccc2C1=O	i	i	80.8	102.8	i
O=C(Nc1ccccc1C(=O)O)c1cccc(NC(=O)c2ccccc2Br)c1	i	i	i	i	i
CC(=O)Nc1ccc(NC(=O)c2cc(-c3ccc(C)cc3O)n[nH]2)cc1	i	i	i	74	i
COc1cc(-c2ccc(Nc3ccccc3C(=O)O)c(OC)c2)ccc1Nc1ccccc1C(=O)O	70	i	109	61	i
Cc1c(C(=O)OCc2ccccc2)[nH]c2c1C(=O)CC(c1ccco1)C2 (stereo unspecified)	71	i	68	i	79
Cc1ccc(S(=O)(=O)N2[C@@H](c3ccc(Cl)cc3)C(C(=O)O)=CC[C@H]2c2cccs2)cc1	i	i	i	i	i
C=C(C)C(=O)Nc1cccc(C2=NOC3(C2)C[C@@H](C(N)=O)N(C(=O)c2ccc(OC)cc2)C3)c1 (stereo partly specified)	99.4	i	95.8	106.8	i
COc1ccc(C(=O)N/N=C/c2cc(Br)ccc2O)cc1OC	i	i	i	i	i
O=C(Nc1ccccc1)c1nc[nH]c1C(=O)NCc1ccccc1	i	i	i	i	i
Brc1ccc(C2=CC(c3cccs3)n3ncnc3N2)cc1 (stereo unspecified)	i	i	66.3	i	i
CC(OC(=O)c1ccc([N+](=O)[O-])s1)C(=O)NC1CCCCC1C (stereo unspecified)	i	i	70.6	i	i
CCNC(=S)N/N=C/c1c(C)nn(-c2cccc(Cl)c2)c1Cl	i	i	i	i	i
C=CCn1c(COc2ccccc2-c2ccccc2)nnc1SCC(=O)NC(=O)NCc1ccco1	i	i	i	i	i
CCc1ccccc1OCC(=O)Nc1ccc(N2CCCC2)cc1C	i	i	53	i	i
O=C1/C(=C/c2ccco2)CCc2ccccc21	i	i	i	i	i
CSCCC(NC(=O)c1ccco1)C(=O)NC1CCC(C)CC1 (stereo unspecified)	i	i	i	i	i
Cc1ccc(NC(=O)COC(=O)c2ccc(S(=O)(=O)N3CCCC3)cc2)cc1	i	i	i	i	i
C=CCn1c(COc2cccc(C)c2)nnc1SCC(=O)c1c(N)n(C)c(=O)n(C)c1=O	i	i	i	i	i
Cc1ccc(NC(=O)CCSCCC(=O)Nc2ccc(C)c(C)c2)cc1C	i	i	i	i	i
O=C(NCc1ccco1)c1ccc(S(=O)(=O)N2CCOCC2)cc1	i	i	76.3	i	i
O=C(O)C1Nc2ccc(Br)cc2C2C=CCC12 (stereo unspecified)	69.2	94.5	93.1	94.1	83.7
CCOC(=O)Nc1nc(-c2ccc(Cl)cc2Cl)cs1	i	i	i	i	i
SMILES	Scp-1 inhibitor	STEP inh	DNMT1 inh	SUMO1-SIM PPI	LMPTP block
O=C1CC2(CCN(C(=O)C3CC(=O)N(c4ccccc4)C3)CC2)Oc2ccccc21 (stereo unspecified)	i	i	i	i	i
CCOC(=O)c1nn(-c2ccc(C)cc2)c(=O)cc1OCC(=O)Nc1cccc(OC)c1	i	i	i	i	i
CO/N=C(/C(=O)N[C@@H]1C(=O)N2C(C(=O)O)=CCS[C@H]12)c1cnc(N)s1	nt	78	98	106	i
Nc1ccc2c(c1)C(=O)C(=O)c1ccccc1-2	i	58.7	120.0	48.0	i
Cc1c(C(=O)O)cccc1-c1ccc(/C=C2\SC(=O)NC2=O)o1	i	i	i	i	i
O=C(Nc1ccc(N2CCCC2)cc1)c1ccc(Cl)cc1Cl	i	i	i	i	i
O=C(Nc1ccc(Nc2ccncc2)cc1)c1ccc(Nc2ccnc3ccc([N+](=O)[O-])cc23)cc1[N+](=O)[O-]	i	i	i	45	89
CCn1cc(C(=O)O)c(=O)c2cnc(N3CCN(C(=S)Nc4ccccc4Cl)CC3)nc21	i	i	i	i	51
Cc1cc([N+](=O)[O-])nn1Cc1noc(C(=O)NCCc2ccccn2)n1	i	i	i	i	i
COc1cc(OC)cc(-c2nc3ccccc3c(=O)n2OC(=O)c2ccc(C)c(C)c2)c1	i	i	i	i	i
CNS(=O)(=O)c1cccc(C(=O)OCC(=O)N2CCCC2)c1	i	i	i	i	i
Cc1ccc(NC2=C/C(=N/S(=O)(=O)c3cccs3)c3ccccc3C2=O)cc1	i	i	i	i	i
CCCCCC(=O)Nc1cc(S(=O)(=O)O)cc2cc(S(=O)(=O)O)cc(O)c12	102	99	i	119	96
Cc1ccc(C2CC(c3cccs3)=NN2C(=O)CSc2nc(=O)n3cc(C)ccc3n2)cc1 (stereo unspecified)	i	i	i	i	i
N=C1S/C(=C\c2ccc(-c3ccccc3C(=O)O)o2)C(=O)N1c1ccc2c(c1)OCO2	52.9	i	i	i	i
O=C(O)c1ccc2c(c1)S(=O)(=O)c1ccccc1C2=O	i	i	i	i	i
C[C@H](NC(=O)[C@H](Cc1ccccc1)NC(=O)c1cc2cc(Cl)ccc2n1C)C(=O)O	i	i	i	i	i
NC(=O)c1ccc(NC(=O)C#Cc2ccccc2)cc1	i	i	i	i	i
COc1cccc(OC)c1-c1nn2c(-c3cc(-c4ccccc4)n[nH]3)nnc2s1	90	i	i	i	56
CCCCCCN1C[C@H](O)[C@@H](n2cc(-c3ccc(F)cc3)nn2)C[C@@H]1c1ccc(C)cc1	nt	i	i	i	i
Fc1ccccc1-c1nc(NCCCN2CCOCC2)c2ccccc2n1	i	i	i	i	50.6
CCOC(=O)c1c(S(=O)(=O)NCC(=O)N2CCN(c3ccccc3)CC2)c(C)n(C)c1C	i	i	i	i	i
CCN1CCC2(CC1)N=C(c1ccc(F)cc1)C(=S)N2C(=O)c1ccc(C(C)(C)C)cc1	i	55.6	i	i	i
Cc1cc(N2CCCCC2)nc(-c2ccc(Br)cc2)n1	i	i	i	44.8	i
CCC(=O)Nc1c2c(nn1-c1ccc(F)cc1)CS(=O)(=O)C2	i	i	i	i	i
COc1ccccc1CNc1nc(-c2cc(C)n(C)c2C)cs1	i	i	76	i	i
COCCn1c(SCC(=O)NC2CCCC2)nnc1-c1ccco1	i	i	i	i	i
